Sampled rows, rich in hits. Any-hit rate of the full collection: about 3.4%.
HTR2A ag – mouse Htr2a agonists via beta-arrestin recruitment, primary screen, cell-based, luminescence; 5-hydroxytryptamine receptor 2A (Mus musculus), P35363; CHO-K1 mHTR2A beta-arrestin complementation; percent of 30 µM serotonin response; 360,000 compounds, 0.66% hits; activation, % at 7.6 µM; AID 624169, 2012;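 active = activation above a run cutoff, the mean activation of all tested compounds plus 3 SD, cut at about 14% in these data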;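 also: 0% = plate median of compound wells and 100% = 30 µM serotonin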
MIN6 prolif – inducers of MIN6 beta-cell proliferation, primary screen, ATP luminescence, uHTS | MIN6 cells proliferation, ATPlite luminescence, 48 h; cells starved in 0.2% serum; 100% = growth in 10% serum | AID 2380, 2010 | 330,000 compounds, 0.29% hits | proliferation, % at 10 µM;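 active = compounds whose signal lies at least 3.5 SD above the mean of all wells on their plate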;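 also: 0% = DMSO-treated cells in low-serum medium and 100% = 10% serum control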
MC4R barr agon – MC4R agonists recruiting beta-arrestin, primary screen, cell-based, luminescence, agonist arm of biased-ligand search. 360,000 compounds, 0.98% hits. Melanocortin receptor 4 (Homo sapiens), P32245. activation, % at 8.9 µM. U2OS MC4R beta-arrestin complementation; percent of melanotan II response, DMSO zero;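 active = activation above a per-plate cutoff, the mean activation of sample wells on that plate plus 3 SD, cut at about 8% in these data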
MC4R antag cAMP – MC4R antagonists of cAMP signaling, primary screen, cell-based, TR-FRET, antagonist arm of biased-ligand search. Melanocortin receptor 4 (Homo sapiens), P32245. MC4R-expressing cells, MTII-stimulated cAMP, LANCE TR-FRET. inhibition, % at 6.5 µM. 360,000 compounds, 0.48% hits. AID 540295, 2011;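 active = inhibition above its plate's cutoff, the mean of tested wells on that plate plus 3 SD, cut at about 29% in these data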;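 also: 0% = Melanotan II alone and 100% = Melanotan II plus saturating MCL0020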
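material = U2OS cells stably expressing human melanocortin 4 receptor (MC4R) | also added = Melanotan II challenge | dosing = single nominal compound dose of 6.5 µM | detection = TR-FRET with Eu-cAMP and labeled anti-cAMP, 671 nm | replication = singlicate | timing = compound 30 min, challenge 1 h, detection 1 h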
TMEM16A act – TMEM16A chloride channel activators or potentiators, primary screen, cell-based, HTS. Anoctamin-1 (Mus musculus), Q8BHY3. HEK293 TMEM16A/YFP-H148Q/I152L, iodide quench fluorescence; stronger effect = lower value. B-score at 10 µM. 340,000 compounds, 0.3% hits;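 active = fluorescence-ratio B-score plate-corrected deviation score at least 3 library SD below zero, with starting fluorescence score within 5 deviations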;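 also: channel opened by trigger with iodide after compound preincubation; score built on the fluorescence ratio of max minus min over baseline; more negative score means more quench and so TMEM16A activation or potentiation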
ANO1 block – TMEM16A chloride channel inhibitors, primary screen, cell-based, HTS | HEK293 TMEM16A/YFP iodide influx fluorescence, ionomycin | 310,000 compounds, 1.2% hits | Anoctamin-1 (Mus musculus), Q8BHY3 | normalized B-score (activity score, 25-100; higher = stronger inhibition) at 10 µM | AID 588511, 2011;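 active = ratio plate-corrected score three or more library SD toward inhibition, starting fluorescence score within five deviations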;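 also: score derived from kinetic fluorescence span divided by baseline fluorescence per well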
MC4R barr ag – MC4R beta-arrestin agonists, retest, confirmation, cell-based, luminescence, U2OS | shares compounds with MC4R barr agon | U2OS MC4R beta-arrestin recruitment; scaled DMSO 0%, Melanotan II 100% | activation, % at 8.9 µM | 2,400 compounds, 31% hits | AID 602192, 2012;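 active = mean activation across replicates above the hit cutoff set in the earlier primary screen, cut at about 8% in these data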
MOR DOR agonist – agonists of MOR-DOR heterodimerization, counter-screen for MC4R biased agonist project, cell-based, luminescence; shares compounds with MC4R barr agon; U2OS PathHunter beta-arrestin, beta-gal luminescence; percent of deltorphin B response, DMSO zero; activation, % at 9.2 µM; 2,400 compounds, 5.8% hits;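 active = mean activation across replicates exceeds the hit threshold derived in the earlier primary screen, cut at about 18% in these data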;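 also: 100% = deltorphin B at 0.9 µM final and 0% = DMSO alone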
Target sequence (P35372 whole entry, looked up): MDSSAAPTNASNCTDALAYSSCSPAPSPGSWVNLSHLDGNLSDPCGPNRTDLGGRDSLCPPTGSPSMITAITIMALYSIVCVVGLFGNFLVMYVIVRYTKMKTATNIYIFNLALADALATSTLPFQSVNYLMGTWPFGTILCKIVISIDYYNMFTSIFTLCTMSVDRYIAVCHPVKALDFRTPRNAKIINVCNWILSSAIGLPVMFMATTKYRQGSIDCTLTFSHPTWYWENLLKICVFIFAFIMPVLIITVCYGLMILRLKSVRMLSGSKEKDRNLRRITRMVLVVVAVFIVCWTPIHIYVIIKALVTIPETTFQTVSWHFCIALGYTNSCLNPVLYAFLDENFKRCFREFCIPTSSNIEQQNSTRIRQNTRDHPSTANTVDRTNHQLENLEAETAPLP
Target sequence (P41143 whole entry, looked up): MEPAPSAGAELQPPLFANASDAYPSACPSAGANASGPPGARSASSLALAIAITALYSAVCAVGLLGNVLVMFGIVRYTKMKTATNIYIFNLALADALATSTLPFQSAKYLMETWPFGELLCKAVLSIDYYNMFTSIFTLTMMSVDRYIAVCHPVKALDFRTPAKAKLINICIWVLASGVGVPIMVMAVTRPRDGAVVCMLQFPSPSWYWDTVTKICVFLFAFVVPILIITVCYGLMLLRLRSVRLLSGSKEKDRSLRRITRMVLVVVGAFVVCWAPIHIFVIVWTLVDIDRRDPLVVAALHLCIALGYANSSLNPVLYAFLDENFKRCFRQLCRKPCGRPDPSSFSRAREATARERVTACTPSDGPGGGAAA
The depositor's hits bear a star; i = inactive; . = not tested or not shown.

SMILES | HTR2A ag | MIN6 prolif | MC4R barr agon | MC4R antag cAMP | TMEM16A act | ANO1 block | MC4R barr ag | MOR DOR agonist
Cc1ccsc1/C=N/Nc1ccc(F)cc1F | 1 | -2 | 1 | 6 | i | i | . | .
COc1ccc(OC)c(S(=O)(=O)NC(=O)C2(C)CCN2C(=O)C2(c3ccc(Cl)cc3)CC2)c1 (centres undefined) | 0 | . | -1 | 23 | . | . | . | .
COc1ccc(S(=O)(=O)Nc2cccc3c2O[C@H](CN(C)CC2CCCCC2)[C@@H](C)CN([C@H](C)CO)C3=O)cc1 | 3 | -2 | -2 | 1 | i | . | . | .
COc1ccc(OCc2n(CC(=O)OC3CC(C)CCC3C(C)C)c3ccccc3[n+]2C)cc1 (centres undefined) | -6 | -6 | 38* | -6 | i | i | 11* | 9
O=C(CSCc1ccc(Cl)cc1)Nc1ccc(-c2nnc(-c3ccccc3)o2)cc1 | 3 | -3 | 9.9* | -2 | i | i | 2 | 2
Cc1nc2ccc(F)cc2cc1C(=O)Nc1ccc(Cl)c(Cl)c1 | -1 | . | 9.9* | -1 | i | i | -2 | 6
COc1ccc2nc(NC(=O)c3ccc(F)cc3)sc2c1 | 4 | -1 | 13* | 0 | i | i | -1 | 4
Cc1c(/C=N/NC(=O)c2ccc(Br)o2)cnn1C | 4 | -2 | 0 | 3 | i | i | . | .
CC1CCCCN1S(=O)(=O)c1ccc(S(=O)(=O)N2CCN(c3ccccc3)CC2)cc1 (centres undefined) | 1 | -2 | 9.8* | 2 | i | i | 15* | 4
CCCCOc1ccc(C(=O)Nc2ccc(SC(F)F)cc2)cc1OC | 0 | -3 | 9.9* | 8 | i | i | 16* | 7
Cc1ccc(-n2nc3c(=O)n(CC(=O)NC4CCCCC4)nc(C)c3c2C)cc1 | 3 | -3 | -4 | 0 | i | i | . | .
NC(COCc1ccccc1)c1csc(Nc2nccc(C(F)(F)F)n2)n1 (centres undefined) | 0 | . | 4 | 0 | . | . | . | .
CCOC(=O)CC(=O)CSc1nc2c(sc(=S)n2-c2ccc(OCC)cc2)c(=O)[nH]1 | 4 | -4 | -2 | 1 | i | i | . | .
COc1cccc(CN2CCC(C)(Oc3cccc(Cl)c3)C2)c1OC (centres undefined) | -3 | . | -3 | 2 | . | . | . | .
O=C(C[C@H]1CC[C@@H]2[C@H](COC[C@@H](O)CN2Cc2cccc(F)c2)O1)NCC1CCCCC1 | -3 | . | . | . | . | . | . | .
COc1ccc(-c2ccc3oc(-c4ccc(OC)cc4)c(C#CCCO)c3c2)cc1 | -6 | -7 | 11* | -1 | i | i | 2 | 3
Oc1ccc(C[C@@H]2CNC(=S)N2CCCCC2CCCCC2)cc1 | 2 | -8 | 14* | 1 | i | i | 11* | 3
Cc1ccc(C2CC(=O)NC(SCCC(C)C)=C2C#N)cc1 (centres undefined) | -4 | 6 | 9.6* | 5 | i | i | 2 | 4
COc1cccc(N2CCN(C(=O)c3ccccc3SCC(=O)NCc3ccco3)CC2)c1 | -4 | -7 | -3 | 13 | i | . | . | .
COc1cc(/C=C/[N+](=O)[O-])ccc1OC(=O)/C=C/c1ccc(F)cc1 | -3 | -5 | 0 | -4 | i | i | . | .
COc1ccc(C(=O)Nc2cnc3ccccn3c2=O)cc1 | 2 | 1 | 0 | -1 | i | i | . | .
COc1ccc(C(=O)OCC(=O)NC(=O)Nc2ccccc2F)c(OC)c1 | -2 | -1 | 25* | -8 | i | . | 2 | 15
O=[N+]([O-])c1ccc(Sc2cccc3cccnc23)c([N+](=O)[O-])c1 | -5 | -5 | -2 | -3 | i | i | . | .
Cc1cc(C(=O)N/N=C/c2cc(Br)ccc2OC(=O)c2ccccc2)n[nH]1 | 12 | -3 | 17* | -1 | i | i | 3 | 7
NC(=O)CC(NC(=O)Cc1ccc(Br)cc1)c1ccc(NC2CCCCCCC2)c([N+](=O)[O-])c1 (centres undefined) | 8 | . | 11* | 8 | i | . | 6 | 1
SMILES | HTR2A ag | MIN6 prolif | MC4R barr agon | MC4R antag cAMP | TMEM16A act | ANO1 block | MC4R barr ag | MOR DOR agonist
Cc1cc(C)nc(Nc2nc(C(N)Cc3ccc(C(F)(F)F)cc3)cs2)n1 (centres undefined) | 10 | . | 10* | -7 | . | . | 26* | 10
Cc1ccc(CC2S/C(=N/c3ccccn3)NC2=O)cc1 (centres undefined) | 0 | -4 | 14* | -4 | i | i | 1 | 6
O=C(COC(=O)c1cccc(C(F)(F)F)c1)NC(=O)NC1CCCC1 | 2 | -2 | -2 | 7 | i | . | . | .
COc1ccc(C(C)=O)cc1COC(=O)c1ccc2c(c1)OCCO2 | 1 | 5 | 9.8* | 0 | i | . | 4 | 2
Cc1cc(C(=O)Nc2sc(C)c(-c3ccc(F)cc3)c2C(N)=O)no1 | -7 | -3 | 13* | -7 | i | i | 0 | 8
COc1ccc(NC(=O)c2cccc3c(Br)cccc23)cc1 | -9 | 1 | 12* | 5 | i | i | -2 | 5
CC(C)C[C@H]1CN=C(N(C)C)N1CC1CCCCCC1 | -3 | -2 | 0 | 4 | i | i | . | .
COc1ccc(N2CC(O)=C(c3nc(-c4ccc(F)cc4)cs3)C2=N)cc1Cl | -4 | -2 | 11* | 10 | i | i | 13* | 3
O=C1OC(c2ccccc2)(c2ccc(O)cc2)c2ccccc21 (centres undefined) | -4 | . | 55* | 4 | i | . | 48* | 4
Cc1c(N(C)C(=O)COc2ccc3ccccc3c2)c(=O)n(-c2ccccc2)n1C | 0 | 0 | -1 | 9 | i | i | . | .
Cc1ccc(C(O)Cn2nc(C)cc2C)cc1 (centres undefined) | 8 | -1 | 1 | 6 | i | i | . | .
CC(=O)Nc1ccc(S(=O)(=O)N2CCC(C(=O)NCCC(=O)NCc3ccncc3)CC2)cc1 | 4 | 0 | -2 | 5 | i | i | . | .

Source: PubChem BioAssay (several laboratories)
